Tests used:
Histamine H3 receptor [1] = molecular target: T1, Histamine H3 receptor (Homo sapiens, UniProt Q9Y5N1); assay: Displacement of [3H]N-alpha-methylhistamine from human histamine H3 receptor expressed in HEK cells by scintillation counting; type: cell-based, HEK293
Method in brief: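 Membranes (P2 pellet) from rHu H3–HEK cells were incubated in 50 mM Tris–HCl, pH 7.4, with 1 nM [3H]N-α-methylhistamine (82 Ci/mmol). Compounds were tested at half-log steps over a five-log range. Nonspecific binding was defined with 10^-5 M thioperamide. Incubation ran 30 min at 30 °C, then mixtures were filtered on PEI-soaked GF/B filters, washed three times and counted. Ki was taken from nonlinear curve fits.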

[2] = molecular target: Voltage-gated inwardly rectifying potassium channel KCNH2 (Homo sapiens, UniProt Q12809); assay: Rubidium efflux through human ERG at 5 ug/mL pre-equilibrated for 30 mins by flame atomic absorbance spectroscopy
Voltage-gated inwardly rectifying potassium channel KCNH2, sequence (Q12809 whole entry): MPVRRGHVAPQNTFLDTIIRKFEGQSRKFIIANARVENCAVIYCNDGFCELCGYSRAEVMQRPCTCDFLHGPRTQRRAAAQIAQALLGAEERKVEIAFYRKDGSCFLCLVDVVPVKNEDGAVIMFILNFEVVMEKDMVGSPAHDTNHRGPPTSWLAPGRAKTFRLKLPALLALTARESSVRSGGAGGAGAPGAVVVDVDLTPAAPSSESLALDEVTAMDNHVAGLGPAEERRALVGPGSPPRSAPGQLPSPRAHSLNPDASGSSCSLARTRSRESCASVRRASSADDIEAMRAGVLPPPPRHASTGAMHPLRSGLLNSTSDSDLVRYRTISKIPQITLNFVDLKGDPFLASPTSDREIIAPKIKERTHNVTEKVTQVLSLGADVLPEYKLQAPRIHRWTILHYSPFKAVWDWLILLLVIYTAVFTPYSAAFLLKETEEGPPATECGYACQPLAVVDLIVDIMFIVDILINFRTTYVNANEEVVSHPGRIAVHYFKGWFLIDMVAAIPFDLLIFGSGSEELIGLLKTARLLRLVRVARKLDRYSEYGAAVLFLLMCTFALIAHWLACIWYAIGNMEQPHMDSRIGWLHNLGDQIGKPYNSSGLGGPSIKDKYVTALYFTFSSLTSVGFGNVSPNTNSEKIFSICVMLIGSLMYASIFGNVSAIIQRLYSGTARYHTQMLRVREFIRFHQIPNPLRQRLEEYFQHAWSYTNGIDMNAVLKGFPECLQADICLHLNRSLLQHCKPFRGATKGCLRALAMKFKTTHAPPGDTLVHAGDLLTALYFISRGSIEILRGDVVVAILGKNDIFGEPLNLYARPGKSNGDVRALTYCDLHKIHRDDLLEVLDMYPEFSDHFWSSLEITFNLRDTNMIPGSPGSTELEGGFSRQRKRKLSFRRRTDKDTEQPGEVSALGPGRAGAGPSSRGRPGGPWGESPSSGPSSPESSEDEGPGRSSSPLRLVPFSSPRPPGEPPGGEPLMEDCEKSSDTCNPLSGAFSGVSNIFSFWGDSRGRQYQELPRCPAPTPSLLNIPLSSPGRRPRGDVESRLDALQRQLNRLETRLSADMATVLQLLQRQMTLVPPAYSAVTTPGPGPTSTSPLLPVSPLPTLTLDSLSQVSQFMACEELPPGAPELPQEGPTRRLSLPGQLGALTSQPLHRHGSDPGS

Histamine H3 receptor [3] = molecular target: T1, Histamine H3 receptor; assay: Antagonist activity at human histamine H3 receptor expressed in HEK293 cells assessed as reversal of N-alpha-methylhistamine-induced inhibition of forskolin-stimulated cAMP formation; type: functional, cell-based
Cytochrome P450 3A4 = Cytochrome P450 3A4 (Homo sapiens, UniProt P08684); assay: Inhibition of CYP3A4 in human liver microsomes up to 30 uM by microtiter plate assay; type: ADME, Microsome
Cytochrome P450 3A4, sequence (P08684 whole entry): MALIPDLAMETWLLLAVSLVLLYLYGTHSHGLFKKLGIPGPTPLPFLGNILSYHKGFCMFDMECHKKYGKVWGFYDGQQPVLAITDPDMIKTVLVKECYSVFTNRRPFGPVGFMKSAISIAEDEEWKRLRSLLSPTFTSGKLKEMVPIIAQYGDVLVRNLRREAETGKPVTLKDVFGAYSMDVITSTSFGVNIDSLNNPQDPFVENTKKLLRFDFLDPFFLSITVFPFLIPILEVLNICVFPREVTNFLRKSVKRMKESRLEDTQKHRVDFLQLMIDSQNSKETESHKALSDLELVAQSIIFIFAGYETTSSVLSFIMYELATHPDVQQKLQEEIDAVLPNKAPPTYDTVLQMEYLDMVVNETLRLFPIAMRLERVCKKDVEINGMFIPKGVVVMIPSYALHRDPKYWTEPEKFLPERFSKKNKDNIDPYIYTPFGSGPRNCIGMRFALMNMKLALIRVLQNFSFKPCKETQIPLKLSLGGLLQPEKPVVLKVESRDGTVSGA

[4] = AUC (0 to 6 hrs) in rat at 10 mg/kg, po; type: ADME, organism-based; parameters: time < 6 hr, dose 10 mg/kg, route oral; settings: plasma
Method in brief: (§1)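 Oral dosing in rat at 10 mg/kg in methyl cellulose, n = 2, in a high-throughput PK assay. Plasma was sampled over 0–6 h time points to give AUC and Cmax.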

Cytochrome P450 2D6 = Cytochrome P450 2D6 (Homo sapiens, UniProt P10635); assay: Inhibition of CYP2D6 in human liver microsomes up to 30 uM by microtiter plate assay; type: ADME, Microsome
Cytochrome P450 2D6, sequence (P10635 whole entry): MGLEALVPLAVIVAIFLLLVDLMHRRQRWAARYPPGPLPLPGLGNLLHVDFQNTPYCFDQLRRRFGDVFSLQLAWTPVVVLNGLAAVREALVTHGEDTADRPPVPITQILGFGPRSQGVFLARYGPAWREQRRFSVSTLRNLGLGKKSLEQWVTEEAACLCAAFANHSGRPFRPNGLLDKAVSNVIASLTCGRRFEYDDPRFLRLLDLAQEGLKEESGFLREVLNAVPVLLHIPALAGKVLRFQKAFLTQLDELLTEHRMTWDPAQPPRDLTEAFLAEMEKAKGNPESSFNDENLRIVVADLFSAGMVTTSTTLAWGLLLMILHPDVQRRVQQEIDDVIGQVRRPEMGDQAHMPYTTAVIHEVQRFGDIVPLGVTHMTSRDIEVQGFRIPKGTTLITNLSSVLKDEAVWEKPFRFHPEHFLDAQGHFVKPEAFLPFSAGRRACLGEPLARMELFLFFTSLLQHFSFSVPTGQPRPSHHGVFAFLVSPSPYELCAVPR

[5] = Cmax (0 to 6 hrs) in rat at 10 mg/kg, po; type: ADME, organism-based; parameters: dose 10 mg/kg, route oral; settings: in vivo; method in brief: as §1
Histamine H3 receptor [6] = molecular target: Histamine H3 receptor (Mus musculus, UniProt P58406); assay: Binding affinity to mouse histamine H3 receptor
Histamine H3 receptor (Mus musculus, UniProt P58406), sequence (P58406 whole entry): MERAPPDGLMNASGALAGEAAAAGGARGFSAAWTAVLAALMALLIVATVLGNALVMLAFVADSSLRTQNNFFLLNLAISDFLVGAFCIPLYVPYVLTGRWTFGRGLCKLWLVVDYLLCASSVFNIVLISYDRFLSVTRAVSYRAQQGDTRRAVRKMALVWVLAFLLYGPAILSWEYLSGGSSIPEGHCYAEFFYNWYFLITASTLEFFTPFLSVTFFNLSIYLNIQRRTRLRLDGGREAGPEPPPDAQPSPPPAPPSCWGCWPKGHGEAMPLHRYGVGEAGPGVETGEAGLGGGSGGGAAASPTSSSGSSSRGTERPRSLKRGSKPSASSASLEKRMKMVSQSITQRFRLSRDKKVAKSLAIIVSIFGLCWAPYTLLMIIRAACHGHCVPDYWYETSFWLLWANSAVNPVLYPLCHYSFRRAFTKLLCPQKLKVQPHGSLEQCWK

T1 sequence (Q9Y5N1 whole entry): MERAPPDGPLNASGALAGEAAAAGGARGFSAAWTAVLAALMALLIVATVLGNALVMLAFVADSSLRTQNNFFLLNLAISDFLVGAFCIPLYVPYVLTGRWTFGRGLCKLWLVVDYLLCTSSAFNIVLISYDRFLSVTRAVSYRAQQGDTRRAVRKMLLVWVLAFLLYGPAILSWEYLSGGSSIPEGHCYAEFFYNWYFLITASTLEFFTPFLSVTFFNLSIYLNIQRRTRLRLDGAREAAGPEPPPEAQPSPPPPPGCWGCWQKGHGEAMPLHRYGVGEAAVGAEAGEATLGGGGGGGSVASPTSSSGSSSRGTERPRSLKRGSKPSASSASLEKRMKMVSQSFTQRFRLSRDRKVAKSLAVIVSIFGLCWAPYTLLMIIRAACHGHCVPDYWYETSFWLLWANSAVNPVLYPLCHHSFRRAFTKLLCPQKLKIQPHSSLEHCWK

Compound	Ki (Histamine H3 receptor [1])	also measured
Fc1ccc2c(c1)nc(-c1ccccn1)n2-c1ccc(OCCCN2CCCCCC2)cc1	5.3 nM	–
CN1CCCN(CCCOc2ccc(-n3c(-c4ccccn4)nc4cc(F)ccc43)cc2)CC1	3.6 nM	–
Fc1ccc2c(c1)nc(-c1ccccn1)n2-c1ccc(OCCCN2CCc3ccccc3C2)cc1	107 nM	Rb efflux [2]: 94%
CNCCCOc1ccc(-n2c(-c3ccccn3)nc3cc(F)ccc32)cc1	101 nM	–
CCSc1nc2cc(F)ccc2n1-c1ccc(OCCCN2CCCCC2)cc1	2.6 nM	–
C[C@@H]1CC[C@@H](C)N1CCCOc1ccc(-n2c(-c3ccccn3)nc3cc(F)ccc32)cc1	5.1 nM	–
Fc1ccc2c(c1)nc(-c1ccccn1)n2-c1ccc(OCCCN2CCSC2)cc1	20 nM	Rb efflux [2]: 42%
Fc1ccc2c(c1)nc(-c1ccccn1)n2-c1ccc(OCCCN2CCC(Cc3ccccc3)CC2)cc1	2 nM	–
NC(=O)C1CCN(CCCOc2ccc(-n3c(-c4ccccn4)nc4cc(F)ccc43)cc2)CC1	20 nM	–
OC1CCN(CCCOc2ccc(-n3c(-c4ccccn4)nc4cc(F)ccc43)cc2)CC1	1.8 nM	Rb efflux [2]: 16%
CCOc1nc2cc(F)ccc2n1-c1ccc(OCCCN2CCCCC2)cc1	15 nM	–
Fc1ccc2c(c1)nc(-c1ccccn1)n2-c1ccc(OCCCN2CCCCC2)cc1	1.2 nM	Ki (Histamine H3 receptor [3]): 0.1 nM; Activity (Cytochrome P450 3A4): Not Active; AUC(0-t) at 6 h [4]: 2.03 µg·h/mL; Activity (Cytochrome P450 2D6): Not Active; Cmax [5]: 0.393 µg/mL; Rb efflux [2]: 70%; Ki (Histamine H3 receptor [6]): 1.8 nM
COC(=O)C1CCN(CCCOc2ccc(-n3c(-c4ccccn4)nc4cc(F)ccc43)cc2)CC1	16 nM	Rb efflux [2]: 49%
O=c1[nH]c2cc(F)ccc2n1-c1ccc(OCCCN2CCCCC2)cc1	8.7 nM	–
Fc1ccc2c(c1)nc(-c1ccccn1)n2-c1ccc(OCCCN2CCOCC2)cc1	3.4 nM	Rb efflux [2]: 62%
CN1CCN(CCCOc2ccc(-n3c(-c4ccccn4)nc4cc(F)ccc43)cc2)CC1	13 nM	–
Fc1ccc2c(c1)nc(-c1ccccn1)n2-c1ccc(OCCCN2Cc3cccc4cccc(c34)C2)cc1	713 nM	–
NC(=O)C1CCCN(CCCOc2ccc(-n3c(-c4ccccn4)nc4cc(F)ccc43)cc2)C1 (stereo not drawn)	11 nM	–
CC1CC(C)CN(CCCOc2ccc(-n3c(-c4ccccn4)nc4cc(F)ccc43)cc2)C1 (stereo not drawn)	11 nM	–
Fc1ccc2c(c1)[nH]c(=S)n2-c1ccc(OCCCN2CCCCC2)cc1	8 nM	–
Fc1ccc2c(c1)nc(-c1ccccn1)n2-c1ccc(OCCCN2CCCC2)cc1	1.2 nM	–

Reference: ChEMBL document CHEMBL1141692, “Benzimidazole-substituted (3-phenoxypropyl)amines as histamine H3 receptor ligands” (Bioorg Med Chem Lett, 2008)
